In ChEMBL document CHEMBL1154223, “Oxygenated lignans from the fruits of Schisandra arisanensis” (2009):

Assays:
Type in all cases: functional
[1] = tested on: PBMC; assay: Inhibition of human PBMC proliferation assessed as [3H]thymidine uptake at 100 uM after 3 days by scintillation counting
Method in brief: (§1)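 Human PBMC at 2 × 10^6 cells/mL were plated with or without PHA and exposed to test compound at 100 µM. Cultures were kept at 37 °C in humidified 5% CO2-air for 3 days, then pulsed with tritiated thymidine at 1 µCi/well for 16 h. Cells were harvested onto glass fiber filters, and radioactivity was counted by scintillation. Results are given as % inhibition.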

[2] = tested on: PBMC; assay: Inhibition of 5 ug/ml PHA-stimulated human PBMC proliferation assessed as [3H]thymidine uptake at 100 uM after 3 days by scintillation counting; method in brief: as §1
[3] = tested on: PBMC; assay: Inhibition of 0.2 ug/ml PHA-stimulated human PBMC proliferation assessed as [3H]thymidine uptake at 100 uM after 3 days by scintillation counting; method in brief: as §1
[4] = tested on: PBMC; assay: Inhibition of 5 ug/ml PHA-stimulated human PBMC proliferation assessed as [3H]thymidine uptake at 5 uM after 3 days by scintillation counting
[5] = tested on: PBMC; assay: Inhibition of human PBMC proliferation assessed as [3H]thymidine uptake at 5 uM after 3 days by scintillation counting

| Compound | inhibition at 100 µM [1] | inhibition (INH) [2] | inhibition (INH) [3] | inhibition (INH) [4] | inhibition at 5 µM [5] |
| --- | --- | --- | --- | --- | --- |
| C/C=C(/C)C(=O)O[C@H]1c2cc(OC)c(OC)c(OC)c2-c2c(cc(O)c(OC)c2OC)C[C@@H](C)[C@@]1(C)O | 44.5% | 44.3% | 67% | – | – |
| C/C=C(/C)C(=O)O[C@H]1c2cc3c(c(OC)c2-c2c(cc(OC)c(OC)c2O)C[C@H](C)[C@]1(C)O)OCO3 | 12.7% | 14.6% | 16.4% | – | – |
| CC=C(C)C(=O)O[C@H]1c2cc3c(c(OC)c2-c2c(cc(OC)c(OC)c2OC)C[C@H](C)[C@]1(C)O)OCO3 | 36.1% | 58.9% | 75.2% | – | – |
| COc1cc2c(c(O)c1OC)-c1c(cc(OC)c(OC)c1OC)C[C@@H](C)[C@@H](C)C2 [SCHISANHENOL] | 60.8% | 76% | 80.1% | – | – |
| COc1cc(C[C@@H](C)[C@@H](C)Cc2cc(O)c(OC)c(OC)c2)cc(O)c1OC [PREGOMISIN] | 63.9% | 95.6% | 83% | – | – |
| COc1cc2c(c(O)c1OC)-c1c(cc(O)c(OC)c1OC)C[C@@H](C)[C@@H](C)C2 [ARISANSCHININ G] | 54.7% | 92.5% | 76.3% | – | – |
| COc1cc2c(c(O)c1OC)-c1c(cc(O)c(OC)c1OC)C[C@H](C)[C@H](C)C2 [ARISANSCHININ F] | 58.5% | 92.9% | 81.7% | – | – |
| COc1cc2c(cc1O)C(=O)[C@H](C)[C@@H](C)[C@@H]2c1ccc(OC)c(OC)c1 [ARISANTETRALONE D] | 34.1% | 83.9% | 70.1% | – | – |
| COc1cc2c(cc1O)C(=O)[C@@H](C)[C@@H](C)[C@@H]2c1ccc(OC)c(OC)c1 [ARISANTETRALONE C] | 54.1% | 89.3% | 76.3% | – | – |
| COc1cc2c(c(OC)c1OC)-c1c(cc3c(c1OC)OCO3)[C@H](OC(=O)c1ccccc1)[C@@](C)(O)[C@@H](C)C2 [GOMISIN G] | 46.2% | 88.6% | 75.8% | – | – |
| C/C=C/C[C@@H](C)[C@@H](O)[C@H]1C(=O)N[C@@H](CC)C(=O)N(C)CC(=O)N(C)[C@@H](CC(C)C)C(=O)N[C@@H](C(C)C)C(=O)N(C)[C@@H](CC(C)C)C(=O)N[C@@H](C)C(=O)N[C@H](C)C(=O)N(C)[C@@H](CC(C)C)C(=O)N(C)[C@@H](CC(C)C)C(=O)N(C)[C@@H](C(C)C)C(=O)N1C [CYCLOSPORINE] | – | – | – | 89.9% | 25.5% |
| COc1cc([C@@H]2c3cc(OC)c(O)cc3C(=O)[C@@H](C)[C@H]2C)ccc1O [ARISANTETRALONE A] | 59.7% | 91.9% | 78.1% | – | – |
| COc1cc([C@@H]2c3cc(OC)c(OC)cc3C(=O)[C@@H](C)[C@H]2C)ccc1O | 61% | 95.6% | 82.7% | – | – |
| COc1cc([C@@H]2c3cc(O)c(OC)cc3C(=O)[C@@H](C)[C@H]2C)ccc1O [ARISANTETRALONE B] | 56.9% | 90.8% | 75.3% | – | – |
| C/C=C(/C)C(=O)O[C@H]1c2cc(OC)c(OC)c(O)c2-c2c(cc3c(c2OC)OCO3)C[C@@H](C)[C@@]1(C)O | 47% | 66.6% | 74% | – | – |
